High-throughput results (PubChem)
Sampled rows, rich in hits. Any-hit rate of the full collection: about 2.6%.
SENP6 block – SENP6 protease inhibitors, primary screen, biochemical, luminescence, uHTS. Sentrin-specific protease 6 (Homo sapiens), Q9GZR1. Recombinant SENP6 catalytic domain, aminoluciferin luminescence. inhibition, % at 10 µM. 1.8% of 330,000 active. AID 2599, 2010;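 active means inhibition above about 50% at the single tested dose, limit read from the data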;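 further: plate controls were DMSO wells with enzyme for no effect and DMSO wells lacking enzyme for full effect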
SENP7 block – SENP7 protease inhibitors, primary screen, biochemical, luminescence, uHTS; Sentrin-specific protease 7 (Homo sapiens), Q9BQF6; recombinant SENP7, Z-RLRGG-aminoluciferin luminescence, 40 min; inhibition, % at 5 µM; 1.5% of 330,000 active; AID 434973, 2010;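 active means inhibition above about 50% at the single test dose, limit read from the data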;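 further: plate controls were DMSO with enzyme for no effect and no enzyme buffer wells for full effect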
Target sequence (Q9BQF6 706-1050 limits assumed): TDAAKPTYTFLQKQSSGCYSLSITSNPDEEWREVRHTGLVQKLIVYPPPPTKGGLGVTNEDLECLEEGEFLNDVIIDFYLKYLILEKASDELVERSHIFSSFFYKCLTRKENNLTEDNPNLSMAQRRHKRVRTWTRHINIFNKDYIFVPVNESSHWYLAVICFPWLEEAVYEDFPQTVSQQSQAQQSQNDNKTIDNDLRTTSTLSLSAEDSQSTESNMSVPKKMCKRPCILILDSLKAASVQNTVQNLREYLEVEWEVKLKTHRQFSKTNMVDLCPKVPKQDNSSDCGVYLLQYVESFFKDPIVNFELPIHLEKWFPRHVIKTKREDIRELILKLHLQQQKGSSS
SENP8 block-1 – SENP8 protease inhibitors, primary screen, biochemical, luminescence; Sentrin-specific protease 8 (Homo sapiens), Q96LD8; inhibition, % at 10 µM; 1.2% of 330,000 active; purified SENP8, Z-RLRGG-aminoluciferin cleavage; in the data active means inhibition above about 50%
Platelet DG rel – inhibitors of platelet dense granule secretion, primary screen, cell-based, MLPCN, human platelets. human platelet-rich plasma, SFLLRN dense granule ATP release, luminescence. inhibition, %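 (compounds screened at 7.5 µM in platelet-rich plasma)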. 0.22% of 300,000 active. AID 1663, 2009;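 active means mean replicate score, as percent of positive control, at or above 50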
SENP1 inh – human SENP1 catalytic domain inhibitors, primary screen, biochemical, FRET, uHTS. Sentrin-specific protease 1 (Homo sapiens), Q9P0U3. recombinant SENP1 catalytic domain, CyPet-SUMO1-YPet FRET cleavage. inhibition, % at 10 µM. 0.21% of 360,000 active;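 active means inhibition at least 30% at 10 µM, raw YFP signal under a set limit, fluorescence ratio 0.5 to 1.5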;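 further: 0% = enzyme with DMSO and 100% = no enzyme wells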
Target sequence (Q9P0U3 419-644 limits assumed): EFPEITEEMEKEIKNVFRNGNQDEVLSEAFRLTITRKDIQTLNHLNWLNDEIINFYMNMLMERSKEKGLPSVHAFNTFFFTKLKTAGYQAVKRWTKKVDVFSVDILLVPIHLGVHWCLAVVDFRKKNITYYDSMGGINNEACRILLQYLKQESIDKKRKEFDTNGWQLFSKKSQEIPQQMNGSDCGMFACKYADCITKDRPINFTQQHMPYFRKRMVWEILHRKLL
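system = hSENP1 catalytic domain, recombinant | reagent = SFCypet-SUMO1-SFYpet substrate at 25 nM | doses = one dose per compound, 10 µM, 0.5% DMSO | incubation = enzyme reaction for 50 min at room temperature, dark | measured by = FRET, CFP and YFP emission | controls = no-enzyme low, enzyme-DMSO high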
SENP8 block-2 – human SENP8 protease inhibitors, primary screen, biochemical, fluorescence, Nedd8 protein substrate, uHTS. recombinant SENP8. inhibition, % at 20 µM. 0.64% of 360,000 active; in the data active means inhibition mostly above about 40%, no sharp cut-off; inactive means mostly below about 27%
SENP8 inh conf – human SENP8 protease inhibitors, confirmation, biochemical, Nedd8 protein substrate, single concentration; shares compounds with SENP8 block-2; purified SENP8, Nedd8-AMC/pro-Nedd8 cleavage fluorescence, 30 min; inhibition, % at 25 µM; 15% of 1,400 active; AID 624319, 2012; in the data active means inhibition mostly above about 39%, no sharp cut-off; inactive means mostly below about 34%
Active calls of the source: *; / = no result shown.

SMILES	SENP6 block	SENP7 block	SENP8 block-1	Platelet DG rel	SENP1 inh	SENP8 block-2	SENP8 inh conf
CCOC(=O)c1cn2nc(N3CCCC3)ccc2n1	7	40	-3	13	2	-187	/
Cn1ncc(N=Cc2ccccc2[N+](=O)[O-])c1C(N)=O	-7	-9	-1	-13	2	-5	/
O=C(NCCc1ccccc1)c1cnc2ccccn2c1=O	-20	-8	-6	4	-1	-276	/
Cc1ccc(CN2CC(C(=O)O)CC2=O)cc1 (stereo not given)	-3	4	0	0	4	40*	21
Cc1ccc(NC(=O)NCCCl)cc1S(=O)(=O)N1CCOCC1	-11	-1	-2	9	1	5	/
Cc1ccc(S(=O)(=O)N[C@@H](CC(C)C)C(=O)N2CCC(C(=O)N[C@@H](Cc3ccccc3)C(=O)O)CC2)cc1	11	-6	3	-1	6	65*	7
CN(C)c1cc[n+](/C(C(=S)Nc2ccc(SC(F)F)cc2)=C(/[O-])c2ccccc2)cc1	-11	11	1	-15	1	44*	23
O=C(O)c1ccc(N2C(=O)/C(=C/C=C/c3ccccc3)SC2=S)cc1	6	2	1	-3	7	13	/
CCc1ccc(/C=C\C(=O)N2CCCC2)cc1	1	0	-6	12	0	6	/
O=C(CCCCl)Nc1nc(-c2ccc3c(c2)OCCO3)cs1	-38	0	0	2	1	9	/
CC1(C)CC(N2CCC(=O)N(C3CC(C)(C)NC(C)(C)C3)C2)CC(C)(C)N1	2	4	-6	5	0	30	/
CN(C(=S)NC(=O)Cc1ccccc1)c1ccccc1	-1	0	1	-4	2	5	/
Cc1ccc(C2NNC(=O)C2NC(=O)c2ccccc2)cc1 (stereo not given)	4	1	1	-57	1	64*	8
Cc1ccc(N2C(=O)Cc3ccccc3C2=O)cc1	40	17	23	-4	-4	69*	55*
COc1cc(N(C)C)c([N+](=O)[O-])cc1C(=O)NC(C)CNc1ccc([N+](=O)[O-])cc1Cl (stereo not given)	-22	-8	-13	-13	-2	42*	26
CC(NC(=O)[C@H](NC(=O)[C@@H]1Cc2ccccc2CN1)c1ccccc1)c1ccccc1 (stereo not given in full)	-5	2	4	-3	1	41*	9
O=C(c1ccc(N2CCCC2)c([N+](=O)[O-])c1)N1CCc2ccccc2C1	4	-3	-4	16	3	50*	13
COc1ccc(OC)c(NC(=O)C(=O)NNC(=O)c2cccs2)c1	7	-4	8	2	-1	12	/
CCCn1nc([N+](=O)[O-])c(C(C#N)c2nc3ccccc3o2)c(Cl)c1=O (stereo not given)	8	-6	6	-10	2	43*	32
Cc1cccnc1NC(=O)Nc1ccc(F)cc1	-2	-8	-21	0	4	8	/
CCOC(=O)C1=C(O)C(=O)N(c2ccccc2)C1c1cccc([N+](=O)[O-])c1 (stereo not given)	-22	-1	7	-2	-3	40*	27
Cc1ccc(NC(=O)NC2(C(=O)NCc3ccco3)CCCCC2)cc1	-2	-3	-7	0	3	40*	12
COc1ccc(NCc2nnc(SCC(=O)Nc3ccccc3)n2C)cc1	3	2	-7	-1	0	43*	17
CCOCCSc1nc2c(c(=O)[nH]c(=O)n2C)n1CCCc1ccccc1	-2	12	1	4	3	44*	34
CCOc1ccc(N/C=C/C(=O)c2ccc(OC)cc2)cc1	4	3	-11	-4	-47	-69	/
SMILES	SENP6 block	SENP7 block	SENP8 block-1	Platelet DG rel	SENP1 inh	SENP8 block-2	SENP8 inh conf
c1ccc(Nc2cc(Nc3ccccc3)[nH]n2)cc1	-19	7	-12	6	2	55*	40
Cc1cc(C)n2nc(-c3ccc(F)cc3)nc2n1	22	11	0	8	0	27	/
CCOc1ccc(NC(=O)CN2CCN(CC(=O)Nc3ccc4c(c3)OCCO4)CC2)cc1	-3	-9	1	/	1	18	/
NC(=S)Nc1cccc(Cl)c1	-9	0	-1	7	1	8	/
CC(C)(C)c1ccc(OCC(=O)N2CCN(C=O)CC2)cc1	7	4	-8	16	1	44*	14
O=C(CCl)Nc1cccc(S(=O)(=O)NC2=NCCC2)c1	-6	-2	-3	1	0	46*	10
C#CCOc1c(Br)cc(/C=C2/C(=O)ON=C2C)cc1OC	-10	5	4	5	1	6	/
Cc1cc(C)c2c(c1)/C(=N/Nc1ccc(S(N)(=O)=O)cc1[N+](=O)[O-])CCC2	-3	9	3	20	6	53*	-3
CC(OC(=O)CCN=C1NS(=O)(=O)c2ccccc21)C(=O)Nc1ccc(N(C)C)cc1 (stereo not given)	-18	8	-14	4	3	45*	18
Cc1cc(=O)n(-c2ccc(O)cc2)[nH]1	-7	6	-7	0	1	79*	38*
O=C(CCCCCNC(=O)N1CCn2c1nc1ccccc12)N[C@H](C(=O)O)c1ccccc1	2	3	2	2	4	52*	20
Cc1ccccc1C(=O)O/N=C(\N)c1ccc([N+](=O)[O-])cc1	2	-7	1	-13	0	12	/
O=C(Nc1ccc2ccccc2c1)C(c1ccccc1F)n1c(=O)c(-c2cc3ccccc3[nH]2)nc2ccccc21 (stereo not given)	/	/	/	/	-18	-405	/
CC(C)C[C@H](NC(=O)N1c2ccccc2NC(=O)[C@@H]1C(C)C)C(=O)N1CCC[C@@H]1C(=O)O	-21	-16	-20	0	2	56*	8
CCN(CC)c1ncnc2c1cnn2Cc1ccc(Cl)cc1	13	5	1	8	3	41*	3
Cc1cc(C)n(C(C)CC(=O)N2CCc3ccccc32)n1 (stereo not given)	-22	-12	-14	-12	1	0	/
Cc1oc(-c2ccccc2)cc1C(=O)Nc1ccccc1	6	5	1	-3	2	24	/
